The text below walks through data of publication PMC9742164 (ChemMedChem, 2022).

The target of assay [1] is T1, E. coli DNA gyrase (Escherichia coli, UniProt P0AES6). Briefly: Gel-based DNA gyrase supercoiling inhibition assay. As to conditions: for Inhibition of E. coli DNA gyrase: polyphenol screen, in words; for IC50: supercoiling. Format: biochemical.
The target of assay [2] is T2, E. coli DNA topoisomerase IV (Escherichia coli, UniProt P20083). Briefly: Topoisomerase IV ATPase linked assay. Format: biochemical. As to conditions: in words; 100 μM (Figure 4e). The procedure, abridged:
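Topoisomerase IV ATP hydrolysis was coupled to NADH oxidation via pyruvate kinase/lactate dehydrogenase, read at 340 nm, 37°C. Buffer: 10 mM Tris-HCl pH 7.5, 0.2 mM EDTA, 1 mM MgCl2, 1 mM DTT, 2% glycerol. Mix: relaxed pAB1, 0.8 mM phosphoenolpyruvate, 0.4 mM NADH. After 5 min preincubation, 2 mM ATP was added. Test compounds at 100 μM.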

Assay [3] addresses T1, E. coli DNA gyrase. In words: DNA gyrase ATPase linked assay. Format: biochemical. The procedure, abridged: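 Pyruvate kinase/lactate dehydrogenase-coupled NADH assay at 37°C. Buffer: 10 mM Tris-HCl pH 7.5, 0.2 mM EDTA, 1 mM MgCl2, 1 mM DTT, 2% glycerol. Mix: 50 nM gyrase or GyrB, 200 ng relaxed pAB1, 0.8 mM phosphoenolpyruvate, 1.2 U PK, 1.7 U LDH, 0.4 mM NADH. After 5 min preincubation, 2 mM ATP started the reaction, read at A340. Double-reciprocal plot with or without test compound at 500 nM; single-point at 100 μM.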

Assay [4] concerns the target T2, E. coli DNA topoisomerase IV. Briefly: DNA decatenation assay by topoisomerase IV. The format is biochemical.
In assay [5] the target is T3, human DNA topoisomerase I (Homo sapiens, UniProt P11387).
T3 sequence (P11387 1-765): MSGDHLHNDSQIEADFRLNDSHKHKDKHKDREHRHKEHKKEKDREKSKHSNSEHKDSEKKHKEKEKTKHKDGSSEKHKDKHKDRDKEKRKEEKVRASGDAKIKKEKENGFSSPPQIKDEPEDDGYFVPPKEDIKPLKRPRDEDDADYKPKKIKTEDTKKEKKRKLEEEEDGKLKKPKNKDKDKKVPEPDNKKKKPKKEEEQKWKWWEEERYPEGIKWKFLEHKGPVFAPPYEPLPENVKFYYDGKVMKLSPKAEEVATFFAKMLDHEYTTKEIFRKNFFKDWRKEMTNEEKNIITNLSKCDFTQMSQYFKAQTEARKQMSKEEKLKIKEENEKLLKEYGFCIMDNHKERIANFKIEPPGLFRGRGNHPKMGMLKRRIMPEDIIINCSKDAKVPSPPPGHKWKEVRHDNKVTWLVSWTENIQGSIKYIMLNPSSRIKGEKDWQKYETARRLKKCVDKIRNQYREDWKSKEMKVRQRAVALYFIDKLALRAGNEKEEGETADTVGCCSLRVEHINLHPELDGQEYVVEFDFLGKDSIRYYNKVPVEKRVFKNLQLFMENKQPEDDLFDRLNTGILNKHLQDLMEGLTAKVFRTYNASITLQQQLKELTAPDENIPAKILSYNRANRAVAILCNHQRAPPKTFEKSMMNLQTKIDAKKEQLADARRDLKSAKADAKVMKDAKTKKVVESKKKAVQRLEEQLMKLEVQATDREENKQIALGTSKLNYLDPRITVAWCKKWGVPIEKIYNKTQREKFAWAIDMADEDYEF
In words: DNA relaxation assay by human DNA topoisomerase I. The format is biochemical. As to conditions: at 100 μM.

The target in assay [6] is T1, E. coli DNA gyrase. Briefly: SDFQ-based DNA gyrase supercoiling inhibition assay. Format: biochemical.
Assay [7] deals with MRSA ATCC 33591. Briefly: MIC broth microdilution. Format: cell-based, methicillin-resistant Staphylococcus aureus. For orientation: In broth dilution the organism is exposed to a series of concentrations in liquid medium.
The subject of assay [8] is E. coli ATCC 25922. In words: MIC broth microdilution. The format is cell-based.
The subject of assay [9] is S. aureus ATCC 14775. Briefly: MIC broth microdilution. Format: cell-based.
Assay [10] addresses T2, E. coli DNA topoisomerase IV. In words: SDFQ-based DNA relaxation assay by topoisomerase IV. Format: biochemical.
The target is the same in assay [11]. In words: Gel-based DNA relaxation assay by topoisomerase IV. As to conditions: for IC50: IC50 against E. coli topoisomerase IV, relaxation; for Inhibition of E. coli DNA topoisomerase IV: in words. The format is biochemical.
Assay [12] concerns the target T1, E. coli DNA gyrase. Briefly: DNA gyrase-mediated DNA cleavage assay. The format is biochemical. Conditions: up to 200 μM digallic acid. The procedure, abridged:
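Plasmid pBR322 (250 ng) and 20 nM E. coli gyrase were incubated in gyrase buffer with test compound (0–200 μM) at 37°C for 15 min. Then 0.2% SDS and 0.1 mg/mL proteinase K were added to trap cleavage complexes, with 30 min more at 37°C. […] Products ran on 1% agarose containing 0.5 μg/mL ethidium bromide.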

In assay [13] the target is human DNA topoisomerase IIα (Homo sapiens, UniProt P11388). In words: DNA relaxation assay by human DNA topoisomerase IIα. Format: biochemical. As to conditions: at 100 μM.
Sequence of human DNA topoisomerase IIα (P11388 whole entry): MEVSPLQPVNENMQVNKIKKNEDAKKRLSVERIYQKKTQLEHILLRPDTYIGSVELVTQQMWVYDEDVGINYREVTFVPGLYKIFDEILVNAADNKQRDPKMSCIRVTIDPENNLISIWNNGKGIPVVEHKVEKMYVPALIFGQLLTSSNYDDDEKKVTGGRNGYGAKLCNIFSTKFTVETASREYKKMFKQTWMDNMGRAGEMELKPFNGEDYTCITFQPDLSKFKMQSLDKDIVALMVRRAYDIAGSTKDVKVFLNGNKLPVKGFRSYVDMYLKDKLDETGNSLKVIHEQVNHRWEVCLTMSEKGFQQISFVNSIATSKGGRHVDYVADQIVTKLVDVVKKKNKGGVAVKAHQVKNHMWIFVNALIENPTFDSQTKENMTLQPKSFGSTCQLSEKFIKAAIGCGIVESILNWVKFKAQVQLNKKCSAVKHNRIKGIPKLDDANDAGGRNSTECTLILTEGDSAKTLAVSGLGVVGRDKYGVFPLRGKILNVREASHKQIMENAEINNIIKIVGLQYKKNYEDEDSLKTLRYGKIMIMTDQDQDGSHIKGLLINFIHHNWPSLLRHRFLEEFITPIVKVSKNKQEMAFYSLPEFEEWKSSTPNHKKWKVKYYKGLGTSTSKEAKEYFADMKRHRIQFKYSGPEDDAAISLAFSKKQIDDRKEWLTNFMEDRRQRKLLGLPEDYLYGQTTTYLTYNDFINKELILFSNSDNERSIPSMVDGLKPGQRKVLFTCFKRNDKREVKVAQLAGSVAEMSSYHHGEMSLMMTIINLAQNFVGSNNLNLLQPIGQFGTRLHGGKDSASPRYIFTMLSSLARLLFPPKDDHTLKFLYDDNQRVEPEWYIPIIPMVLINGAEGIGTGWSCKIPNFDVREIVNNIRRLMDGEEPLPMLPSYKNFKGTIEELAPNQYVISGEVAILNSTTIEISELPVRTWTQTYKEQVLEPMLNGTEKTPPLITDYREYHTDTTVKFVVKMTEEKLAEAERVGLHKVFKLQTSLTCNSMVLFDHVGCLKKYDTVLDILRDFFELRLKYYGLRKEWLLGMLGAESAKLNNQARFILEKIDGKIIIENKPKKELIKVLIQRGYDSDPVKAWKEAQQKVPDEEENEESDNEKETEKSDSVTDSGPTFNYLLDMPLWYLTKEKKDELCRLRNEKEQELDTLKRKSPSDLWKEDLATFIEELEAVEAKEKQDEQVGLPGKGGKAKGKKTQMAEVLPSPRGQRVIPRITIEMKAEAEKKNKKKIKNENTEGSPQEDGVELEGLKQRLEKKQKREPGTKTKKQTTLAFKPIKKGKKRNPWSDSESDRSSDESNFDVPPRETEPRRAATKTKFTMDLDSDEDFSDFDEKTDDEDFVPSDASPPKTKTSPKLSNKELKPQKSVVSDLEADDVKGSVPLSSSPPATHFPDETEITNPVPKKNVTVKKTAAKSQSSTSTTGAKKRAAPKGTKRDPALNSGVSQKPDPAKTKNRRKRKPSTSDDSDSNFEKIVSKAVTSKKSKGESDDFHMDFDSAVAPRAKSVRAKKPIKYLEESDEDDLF
For assay [14], the target named is E. coli DNA topoisomerase I (Escherichia coli, UniProt P06612). Briefly: DNA relaxation assay by E. coli DNA topoisomerase I. Format: biochemical. As to conditions: at 100 μM.
Sequence of E. coli DNA topoisomerase I (P06612 whole entry): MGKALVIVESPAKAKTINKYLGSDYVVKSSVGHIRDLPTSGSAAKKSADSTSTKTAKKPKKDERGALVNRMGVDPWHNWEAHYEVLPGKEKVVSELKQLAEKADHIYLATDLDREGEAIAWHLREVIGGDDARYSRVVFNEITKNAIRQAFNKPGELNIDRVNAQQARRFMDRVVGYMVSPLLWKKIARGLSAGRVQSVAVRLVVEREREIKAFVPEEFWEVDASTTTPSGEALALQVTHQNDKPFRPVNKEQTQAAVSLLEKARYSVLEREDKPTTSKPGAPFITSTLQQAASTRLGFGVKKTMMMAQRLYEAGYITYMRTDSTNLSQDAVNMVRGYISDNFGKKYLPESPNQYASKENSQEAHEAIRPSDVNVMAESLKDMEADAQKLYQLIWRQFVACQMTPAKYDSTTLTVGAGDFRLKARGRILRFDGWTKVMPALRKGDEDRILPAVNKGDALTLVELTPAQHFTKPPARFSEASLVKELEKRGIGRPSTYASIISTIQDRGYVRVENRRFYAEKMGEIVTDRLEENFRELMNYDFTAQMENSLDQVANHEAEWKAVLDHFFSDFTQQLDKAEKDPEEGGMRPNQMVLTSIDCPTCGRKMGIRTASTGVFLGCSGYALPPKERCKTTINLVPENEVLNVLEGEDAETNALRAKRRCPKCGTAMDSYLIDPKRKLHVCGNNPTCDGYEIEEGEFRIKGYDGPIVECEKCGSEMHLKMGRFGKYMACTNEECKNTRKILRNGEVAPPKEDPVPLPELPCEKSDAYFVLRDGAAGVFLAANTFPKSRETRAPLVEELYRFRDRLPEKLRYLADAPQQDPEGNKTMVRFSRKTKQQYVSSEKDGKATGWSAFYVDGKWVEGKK
Assay [15] has as its system E. coli imp BAS3023. The format is cell-based. As to conditions: E. coli imp BAS3023 (imp4213 permeability mutation).
Assay [16] relates to B. subtilis ATCC 6633. In words: MIC broth microdilution. Format: cell-based.
Where [17] appears, read: Staphylococcus aureus, ATCC33591|MRSA.
Where [18] appears, read: IC50 against E. coli DNA gyrase, Gel-based.
Setting [19] is: Staphylococcus aureus, ATCC14775.

≈ marks a conversion by molar mass, not a printed value.

T2 sequence (P20083 whole entry): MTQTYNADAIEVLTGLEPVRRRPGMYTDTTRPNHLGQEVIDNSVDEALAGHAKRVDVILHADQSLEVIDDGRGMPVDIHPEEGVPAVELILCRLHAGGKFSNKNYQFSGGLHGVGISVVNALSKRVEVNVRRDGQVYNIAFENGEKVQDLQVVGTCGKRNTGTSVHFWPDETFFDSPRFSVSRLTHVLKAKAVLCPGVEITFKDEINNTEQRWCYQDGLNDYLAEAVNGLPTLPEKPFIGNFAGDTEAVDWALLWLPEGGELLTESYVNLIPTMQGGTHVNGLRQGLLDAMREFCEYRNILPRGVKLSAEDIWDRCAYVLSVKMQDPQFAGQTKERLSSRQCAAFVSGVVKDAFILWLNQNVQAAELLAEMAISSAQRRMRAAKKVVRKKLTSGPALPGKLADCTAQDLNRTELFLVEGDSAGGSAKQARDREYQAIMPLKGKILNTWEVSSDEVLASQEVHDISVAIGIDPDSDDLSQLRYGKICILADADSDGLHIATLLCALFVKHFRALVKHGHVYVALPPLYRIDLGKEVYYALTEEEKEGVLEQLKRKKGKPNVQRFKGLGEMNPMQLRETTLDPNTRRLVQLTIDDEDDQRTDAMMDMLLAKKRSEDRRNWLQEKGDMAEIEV
T2 sequence (P0AFI2 whole entry, further chain): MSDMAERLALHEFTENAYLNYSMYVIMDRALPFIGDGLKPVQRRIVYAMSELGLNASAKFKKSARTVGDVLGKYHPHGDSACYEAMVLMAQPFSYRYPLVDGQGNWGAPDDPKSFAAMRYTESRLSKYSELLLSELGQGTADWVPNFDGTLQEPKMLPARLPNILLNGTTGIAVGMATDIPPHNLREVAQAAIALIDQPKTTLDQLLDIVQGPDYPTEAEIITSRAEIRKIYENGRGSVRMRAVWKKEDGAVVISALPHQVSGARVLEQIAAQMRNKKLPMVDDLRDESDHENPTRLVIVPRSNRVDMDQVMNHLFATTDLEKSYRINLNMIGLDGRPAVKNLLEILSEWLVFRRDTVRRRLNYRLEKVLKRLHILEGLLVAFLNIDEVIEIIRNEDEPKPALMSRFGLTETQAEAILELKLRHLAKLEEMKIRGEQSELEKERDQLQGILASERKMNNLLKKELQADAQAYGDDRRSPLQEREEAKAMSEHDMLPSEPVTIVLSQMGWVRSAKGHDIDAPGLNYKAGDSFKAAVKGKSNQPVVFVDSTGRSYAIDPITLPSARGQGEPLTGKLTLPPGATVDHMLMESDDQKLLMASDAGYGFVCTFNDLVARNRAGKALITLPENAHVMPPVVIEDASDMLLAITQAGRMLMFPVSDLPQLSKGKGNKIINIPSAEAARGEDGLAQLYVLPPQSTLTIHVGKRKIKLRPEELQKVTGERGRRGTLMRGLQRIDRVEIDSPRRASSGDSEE

On to `O=c1oc2c(O)c(O)cc3c(=O)oc4c(O)c(O)cc1c4c23` [ellagic acid, reference compound], for which the “Inhibition of E. coli DNA gyrase” value in assay [1] is “strongly inhibit”.

As for `O=C(O)c1cc(O)c(O)c(OC(=O)c2cc(O)c(O)c(O)c2)c1` [Digallic acid, digallic acid], the “Inhibition of ATPase activities of bacterial DNA topoisomerase IV” value in assay [2] is listed as “inhibit”. For the same molecule, in [3], the affinity corresponds to a Ki of 0.347 µM. In assay [3] (in the presence of 500 nM of digallic acid, without inhibitor 16.3 ± 2.5 nM/s), the “Vmax of gyrase ATPase” value is on record as 17.8 ± 5.0 nM/s. In addition, the “Inhibition of ATPase activities of E. coli DNA gyrase” value in assay [3] (in words, 100 μM (Figure 3d)) is reported as “greatly inhibit”. Besides, the half-maximal inhibitory concentration (IC50) (commonly the concentration needed to halve the response being measured) in assay [4] was approximately 4 µM; in [6], 1.9 µM; in assay [1] (setting [18]) it was 2 µM; in assay [1] (IC50 against E. coli DNA gyrase, gel (Figure 1)), approximately 2 µM; in [10], 7.3 µM; in assay [11] (Gel-based) it was 8 µM. The molecule further returned a 50% inhibitory concentration (IC50) in assay [11] of approximately 8 µM. Besides, the “Inhibition of human DNA topoisomerase I” value in assay [5] is on record as “do not inhibit”. The MIC (commonly the lowest concentration found to suppress growth) in assay [7] (setting [17]) was 200 µM (≈ 64.4 µg/mL); in assay [8] (Escherichia coli, ATCC25922), more than 200 µM; in assay [9] (setting [19]) it was 200 µM (≈ 64.4 µg/mL). Further, the “Gyrase poisoning (gyrase-mediated DNA cleavage)” value in [12] is recorded as “not bacterial DNA gyrase poisons”. For the same molecule, the “Inhibition of human DNA topoisomerase IIα” value in assay [13] is “do not inhibit”. For the same molecule, the “Inhibition of E. coli DNA topoisomerase I” value in assay [14] is on record as “do not inhibit”.

`CCCCOC(=O)c1cc(O)c(O)c(O)c1` [Butyl gallate, butyl gallate]: the half-inhibitory concentration (IC50) in assay [6], in [1] (setting [18]), in [10] and in [11] (Gel-based) was more than 100 µM throughout. In addition, the minimal inhibitory concentration (MIC) in assay [7] (setting [17]) is more than 200 µM; in assay [8] (Escherichia coli, ATCC25922), more than 200 µM; in assay [9] (setting [19]) it was more than 200 µM.

Consider `CCCCCCCCOC(=O)c1cc(O)c(O)c(O)c1` [Octyl gallate, octyl gallate], for which the half-maximal inhibitory concentration (IC50) in assay [6] was 26 µM; in assay [1] (setting [18]), 50 µM; in assay [10] it was 41.2 µM; in [11] (Gel-based), 50 µM. In addition, the MIC was 100 µM (≈ 28.2 µg/mL) in assay [7] (setting [17]); more than 200 µM in [8] (Escherichia coli, ATCC25922); 200 µM (≈ 56.5 µg/mL) in [9] (setting [19]). In assay [11], the “Inhibition of E. coli DNA topoisomerase IV” value is given as “strongly inhibit”.

Turning to `O=C(O)c1cc(O)c(O)c(O)c1` [Gallic acid, gallic acid], the IC50 in assay [1] (setting [18]) and in [11] (Gel-based) was more than 500 µM throughout.

`O=C(/C=C/c1ccc(O)c(O)c1)O[C@@H]1CC(O)(C(=O)O)C[C@@H](OC(=O)/C=C/c2ccc(O)c(O)c2)C1O` (stereo partly drawn) [3,5-dicaffeoylquinic acid, reference compound]: the “Inhibition of E. coli DNA gyrase” value in assay [1] is reported as “strongly inhibit”.

Regarding `CO[C@@H]1[C@@H](OC(N)=O)[C@@H](O)[C@H](Oc2ccc3c(O)c(NC(=O)c4ccc(O)c(CC=C(C)C)c4)c(=O)oc3c2C)OC1(C)C` [Novobiocin, novobiocin, reference compound], the minimal inhibitory concentration (MIC) in assay [7] (setting [17]) is less than 6.25 µM; in assay [8] (Escherichia coli, ATCC25922), 158 µM (≈ 96.5 µg/mL); in [9] (setting [19]), less than 6.25 µM.

Consider `O=C(O[C@@H]1Cc2c(O)cc(O)cc2O[C@@H]1c1cc(O)c(O)c(O)c1)c1cc(O)c(O)c(O)c1` [EGCG, epigallocatechin gallate, reference compound], for which, in assay [1], the “Inhibition of E. coli DNA gyrase” value was “strongly inhibit”.

For `O=C(Oc1ccc(-c2ccccc2)cc1)c1cc(O)c(O)c(O)c1` [Biphenyl gallate, biphenyl gallate], the MIC is 50 µM (≈ 16.1 µg/mL) in assay [7] (MRSA ATCC 33591); 200 µM (≈ 64.5 µg/mL) in assay [15]; more than 200 µM in assay [8] (E. coli ATCC 25922); 50 µM (≈ 16.1 µg/mL) in [9] (S. aureus ATCC 14775); 50 to 100 µM in assay [16].

For the molecule `CCCCCCCCCCCCOC(=O)c1cc(O)c(O)c(O)c1` [Dodecyl gallate, dodecyl gallate], the concentration for half-maximal inhibition (IC50) is 13.8 µM in assay [6], 15 µM in assay [1] (setting [18]), 36.9 µM in assay [10] and 50 µM in assay [11] (Gel-based). Also, the MIC was 200 µM (≈ 67.7 µg/mL) in [7] (setting [17]); more than 200 µM in assay [8] (Escherichia coli, ATCC25922); 200 µM (≈ 67.7 µg/mL) in assay [9] (setting [19]). Also, the “Inhibition of E. coli DNA topoisomerase IV” value in [11] is on record as “strongly inhibit”.

Turning to tannic acid, the half-inhibitory concentration (IC50) in [1] (read-out: IC50 against E. coli DNA gyrase, gel (Figure 1)) stood at 1 µM.

Take `O=C(Oc1ccccc1)c1cc(O)c(O)c(O)c1` [Phenyl gallate, phenyl gallate]: the IC50 in assay [6] (read-out: IC50 against E. coli DNA gyrase, SDFQ, supercoiling, SDFQ) was more than 100 µM; in assay [1] (read-out: IC50 against E. coli DNA gyrase, Gel-based, gel-based), more than 100 µM; in assay [10] (read-out: IC50 against E. coli topoisomerase IV, SDFQ, relaxation, SDFQ), more than 100 µM. Besides, the minimal inhibitory concentration (MIC) in [7] (MRSA ATCC 33591) was 200 µM (≈ 49.2 µg/mL); in assay [15] it was more than 200 µM; in [8] (E. coli ATCC 25922), more than 200 µM; in assay [9] (S. aureus ATCC 14775), 200 µM (≈ 49.2 µg/mL); in assay [16], more than 200 µM.
